From PubChem BioAssay
Most compounds without a hit are left out; they make up all but 2.6% or so of the library.
E-sel inducer = induces E-selectin expression in human endothelial cells; AID 686992; HUVEC E-selectin immunofluorescence imaging; normalized: neutral wells 0, TNF-alpha wells 100; P16581; 0.37% of 260,000 active; activation, % at 7.58 µM;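 active = mean E-selectin-positive cell signal at least 10% of the positive control, reached in at least 60% of replicates, without over 20% cell loss; inconclusive = no rule given, readout overlaps actives, possibly toxicity-flagged; inactive = the rest, including those meeting only one limit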
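Assay system: HUVEC primary endothelial cells. Input: 3,000 HUVEC seeded per well. Doses: one compound dose added by pin transfer. Read-out basis: % PE-positive cells. Benchmarks: TNF-alpha high, DMSO low. Detection: immunofluorescence imaging. Buffer or medium: EGM-2, gelatin.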
INS-1E GSIS act = primary screen for activators of insulin secretion dependent on glucose, INS-1E cells, GLuc reporter luminescence; INS-1E GLuc reporter insulin secretion, 2-3 h; 0.61% of 370,000 active; activation, % at 16.6 µM;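 active = lowest replicate activation of at least 40%, so every replicate reaches that level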
miR122 inh = inhibitors of miR-122 in Huh7 cells; 0.3% of 340,000 active; activation (reporter increase), % at 12.5 µM; Huh7 miR-122 Renilla luciferase sensor, 48 h; neutral wells = 0, positive control = 100;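 active = mean replicate activation score at least 90 and every replicate individually at or above 90; inconclusive = only one of the two criteria met; inactive = neither criterion met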;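 also: higher luciferase means less miR-122 activity so hits act as miR-122 inhibitors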
CFTR F508del cor = CFTR F508del correction in bronchial cells; CFBE cells, YFP halide quenching; stimulated with forskolin plus potentiator P3; % fluorescence drop versus neutral controls; activity (quench increase), % at 7.58 µM; 0.36% of 350,000 active; AID 720511;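 active = mean added fluorescence quench of at least 8% versus neutral control, with both replicates also reaching 8%; inconclusive = only one of the mean or replicate conditions met; inactive = mean below 8% and not both replicates reaching 8%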;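 also: cells transiently co-express mutant CFTR-F508del with the halide-sensitive YFP; corrector assay measuring rescue of mutant channel to the surface after 24 h compound exposure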
DENV2 CPE rescue = inhibitors of DENV2 cytopathic effect; DENV2-infected cells, cytopathic effect rescue, plate reader; 1.7% of 350,000 active; CPE inhibition, % at 9.99 µM; in the data active = CPE inhibition above about 20%, passing the limit was not always enough; inconclusive = no clear call, values can overlap the other calls; tested in BHK-21 cells
ERAP1 inh = inhibitors of human ERAP1 aminopeptidase; Q9NZ08; recombinant ERAP1, Leu-AMC fluorescence, 60 min; inhibition, % at 10.7 µM; 0.15% of 340,000 active;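 active = mean replicate inhibition of at least 30%, or all replicates individually reaching that 30% level; inactive = mean below 30% and not every replicate reaching it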
Target sequence (Q9NZ08 whole entry, looked up): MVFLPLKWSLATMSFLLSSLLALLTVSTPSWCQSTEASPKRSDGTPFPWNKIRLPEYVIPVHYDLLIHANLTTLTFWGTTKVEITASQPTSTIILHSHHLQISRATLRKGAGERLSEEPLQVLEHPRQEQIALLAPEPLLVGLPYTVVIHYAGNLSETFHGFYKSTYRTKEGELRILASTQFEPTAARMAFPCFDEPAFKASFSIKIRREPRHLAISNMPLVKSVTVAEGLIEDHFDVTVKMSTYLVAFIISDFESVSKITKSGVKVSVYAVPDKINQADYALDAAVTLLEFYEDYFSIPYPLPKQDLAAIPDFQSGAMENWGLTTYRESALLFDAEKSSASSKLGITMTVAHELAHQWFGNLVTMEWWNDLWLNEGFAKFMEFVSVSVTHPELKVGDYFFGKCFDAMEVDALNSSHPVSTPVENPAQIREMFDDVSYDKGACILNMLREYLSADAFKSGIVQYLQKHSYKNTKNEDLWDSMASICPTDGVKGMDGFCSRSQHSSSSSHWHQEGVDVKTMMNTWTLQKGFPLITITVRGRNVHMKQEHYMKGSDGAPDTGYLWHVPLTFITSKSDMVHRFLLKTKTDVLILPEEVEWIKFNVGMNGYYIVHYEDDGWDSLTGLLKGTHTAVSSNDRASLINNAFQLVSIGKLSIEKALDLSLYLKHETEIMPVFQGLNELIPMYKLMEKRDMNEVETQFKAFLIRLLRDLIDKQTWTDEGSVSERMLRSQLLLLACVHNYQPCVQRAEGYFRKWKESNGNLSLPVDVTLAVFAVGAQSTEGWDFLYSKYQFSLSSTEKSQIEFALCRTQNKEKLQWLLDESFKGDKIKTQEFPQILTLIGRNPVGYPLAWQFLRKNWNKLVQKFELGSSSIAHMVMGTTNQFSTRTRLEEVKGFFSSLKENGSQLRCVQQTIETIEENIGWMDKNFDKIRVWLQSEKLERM
Of the large screens only hits and unclear results are named; the others gave an inactive call; ! = not confirmed by another sample; [ ] = dose if it differs, or a comment.

Cc1cc(NC(=O)Cn2c(=O)oc3ccc(Cl)cc32)no1	DENV2 CPE rescue 45
Cc1noc(C)c1S(=O)(=O)Nc1ccc2c(c1)C(=O)N([C@@H](C)CO)C[C@H](C)[C@@H](CN(C)S(=O)(=O)c1cccs1)OCCCC[C@@H](C)O2	DENV2 CPE rescue inconclusive (no result: E-sel inducer, ERAP1 inh)
Cc1noc(C)c1NC(=O)Nc1ccc2c(c1)CC(=O)N([C@H](C)CO)C[C@H](C)[C@H](CN(C)C(=O)Nc1ccccc1)O2	DENV2 CPE rescue 20
Cc1ccc(S(=O)(=O)Nc2ccc3c(c2)C(=O)N([C@@H](C)CO)C[C@H](C)[C@@H](CN(C)C(=O)NC(C)C)OCCCC[C@@H](C)O3)cc1	DENV2 CPE rescue 22 (no result: miR122 inh)
CC(C)NC(=O)Nc1cccc2c1O[C@@H](CN(C)C(=O)Nc1ccccc1)[C@H](C)CN([C@H](C)CO)C2=O	none
CCCC(=O)Nc1ccc2c(c1)C(=O)N(C)[C@H]1CC[C@@H](CC(=O)NCC(F)(F)F)O[C@H]1CO2	miR122 inh 143.3[16.7 µM] (no result: ERAP1 inh)
COc1ccc2c(c1)c[n+](C)c1c3cc(OC)c(OC)cc3ccc21	DENV2 CPE rescue inconclusive (no result: INS-1E GSIS act, miR122 inh)
CCC(=O)N1C[C@H](C)[C@H](OC)CN(C)C(=O)c2cc(NC(=O)c3cnccn3)ccc2OC[C@H]1C	DENV2 CPE rescue 25
Cc1nn(C)cc1NC(=O)C[C@H]1CC[C@@H]2[C@@H](COc3ccc(NC(=O)C(C)C)cc3C(=O)N2C)O1	none (no result: ERAP1 inh)
C[C@H]1CN([C@@H](C)CO)S(=O)(=O)c2ccc(C#Cc3cccc(F)c3)cc2O[C@H]1CN(C)S(=O)(=O)c1ccccc1F	none
COc1ccc(NC(=O)Nc2nnc(-c3cccs3)s2)cc1	none (no result: miR122 inh, ERAP1 inh)
CCC(C)Nc1nc(N)c([N+](=O)[O-])c(NCCO)n1 (stereo unspecified)	INS-1E GSIS act 70.7, DENV2 CPE rescue 94.0 (no result: E-sel inducer, miR122 inh)
CC(C)NC(=O)Nc1cccc2c1O[C@@H](CN(C)C(=O)NC(C)C)[C@@H](C)CN([C@@H](C)CO)C2=O	DENV2 CPE rescue 66
CCc1csc(N2[C@H](C#N)[C@H](c3ccccc3C3=CCCC3)[C@H]2CO)n1	DENV2 CPE rescue inconclusive (no result: miR122 inh)
COc1ccccc1NC(=O)N[C@@H]1CC[C@H](CCNS(=O)(=O)c2ccccc2)O[C@H]1CO	none (no result: DENV2 CPE rescue, ERAP1 inh)
CCCNC(=O)Nc1ccc2c(c1)OC[C@H](C)N(Cc1ccncc1)C[C@@H](C)[C@@H](OC)CN(C)C2=O	DENV2 CPE rescue 45 (no result: miR122 inh)
O=C(NCc1cccs1)c1cccc(Nc2nc3ccc(Br)cc3[nH]2)c1	DENV2 CPE rescue 22 (no result: E-sel inducer)
C[C@@H]1CN(C)C(=O)Cc2cc(N(C)C)ccc2O[C@H]1CN(C)C	none (no result: E-sel inducer, miR122 inh, CFTR F508del cor, DENV2 CPE rescue, ERAP1 inh)
COc1ccc(C(=O)Nc2ccc(C)c(S(=O)(=O)N3CCCCCC3)c2)cc1	none (no result: INS-1E GSIS act)
Cc1ccc2c(c1)CO[C@]21O[C@H](CCO)C[C@H](O)[C@H]1O	DENV2 CPE rescue 44.3
CC(=O)n1cc(CO)c2ccccc21	DENV2 CPE rescue 35.5 (no result: E-sel inducer)
C[C@@H]1CCCCO[C@H](CN(C)S(=O)(=O)c2cccs2)[C@H](C)CN([C@@H](C)CO)C(=O)c2cc(NS(C)(=O)=O)ccc2O1	none
CCCNC(=O)N[C@H]1C=C[C@H](CC(=O)N2CCN(C)CC2)O[C@@H]1CO	DENV2 CPE rescue 25 (no result: miR122 inh)
CCCNC(=O)Nc1ccc2c(c1)OC[C@@H](C)N(S(C)(=O)=O)C[C@H](C)[C@@H](OC)CN(C)C2=O	none (no result: miR122 inh)
Cc1ccc(S(=O)(=O)Nc2ccc3c(c2)C(=O)N([C@H](C)CO)C[C@H](C)[C@@H](CN(C)C(=O)Nc2ccccc2)O3)cc1	none
CCC(=O)N1CC2(C1)[C@@H](c1ccc(-c3cccc(C)c3)cc1)[C@@H](CO)N2S(C)(=O)=O	DENV2 CPE rescue 27 (no result: miR122 inh)
Cc1noc(C)c1NC(=O)N(C)C[C@@H]1OCCCC[C@@H](C)Oc2ccc(NC(=O)c3ccncc3)cc2C(=O)N([C@H](C)CO)C[C@H]1C	none
O=C(Nc1cccnc1)/C(N=Nc1cccnc1)=C(\O)c1ccccc1	INS-1E GSIS act 74.7 (no result: E-sel inducer, miR122 inh, CFTR F508del cor, DENV2 CPE rescue, ERAP1 inh)
C[C@@H]1CCCCO[C@@H](CN(C)C(=O)c2ccccc2)[C@@H](C)CN([C@@H](C)CO)C(=O)c2cc(NC(=O)c3ccccc3)ccc2O1	none (no result: E-sel inducer)
CCOc1ccc(NC(=O)c2cccc3ccccc23)cc1	none (no result: E-sel inducer)
CC1(C(=O)NS(=O)(=O)c2ccc(Cl)cc2)CCN1C(=O)COc1ccc(Cl)cc1 (stereo unspecified)	none (no result: miR122 inh)
OC[C@H]1[C@@H](c2ccccc2)C2(CN(Cc3nccs3)C2)N1Cc1ccncc1	none (no result: E-sel inducer, miR122 inh, CFTR F508del cor, DENV2 CPE rescue, ERAP1 inh)
